Usually EC50 stands for the midpoint of the concentration-response curve. In general, MIC refers to the least concentration at which growth counts as inhibited. In general, LC50 refers to the concentration that kills 50% of the test population. The low end stands for greater toxicity, the high end for lower toxicity.

In brackets after ≈: the same amount, converted by molar mass. Activity calls are given as the source filed them. The calls are words filed in the database; no cut-off is given here.

We go through twelve molecules from ChEMBL document CHEMBL1142575, “New colchicinoids from a native Jordanian meadow saffron, colchicum brachyphyllum: isolation of the first naturally occurring dextrorotatory colchicinoid” (J Nat Prod, 2005).

The test system of one data set is MCF7. Nature of the data set: Cytotoxicity against human MCF7 after 3 days by SRB assay. The following applies: MCF7, 72 h. The data set is classed as functional, cell-based. Background: The SRB assay estimates cell density from bound dye.
A further data set deals with Saccharomyces cerevisiae. Description: Antimicrobial activity against Saccharomyces cerevisiae after 3 days. Format: functional. The settings on record: 72 h.
A short description of data set [1]: (§1) Toxicity in brine shrimp. The data set is classed as organism-based. The settings on record: artemia, in vivo. Put shortly: (§2)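 Brine shrimp lethality. LC50 in μg/mL, taken from single experiments with four concentrations, each run in triplicate.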
The test system of data set [2] is Mycolicibacterium smegmatis. Nature of the data set: Antimicrobial activity against Mycobacterium smegmatis after 3 days. The data set is classed as functional. The following applies: 72 h.
The next data set deals with Micrococcus luteus. Nature of the data set: Antimicrobial activity against Micrococcus luteus after 3 days. The following applies: 72 h. Format: functional.
A further data set deals with SF-268. Description: cells. Format: functional, cell-based. The following applies: Homo sapiens, SF-268, 72 h.
The next data set has as its system Aspergillus niger. Nature of the data set: Antimicrobial activity against Aspergillus niger after 3 days. The data set is classed as functional. The settings on record: 72 h.
The subject of the next data set is NCI-H460. Description: Cytotoxicity against human H460 after 3 days by SRB assay. The data set is classed as functional, cell-based. The settings on record: NCI-H460, 72 h.
Data set [3] is filed under the species Rattus norvegicus. Nature of the data set: Displacement of [3H]flunitrazepam from GABAA in rat cerebral cortical 10 uM. Put shortly: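 Rat cortical membrane homogenate in 50 mM sodium phosphate/200 mM NaCl pH 7.4. Duplicates, 500 μL final volume: 50 μg protein, test compound 10 μM, 1.0 μM GABA, 1.0 nM [3H]flunitrazepam. Nonspecific binding defined with 10 μM clonazepam. After 1 h at rt, filtered over PEI-soaked GF/B and counted. Net binding change versus basal is given as % of the 10 μM allopregnanolone response.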
(In general: Displacement assays read how much labelled ligand stays bound in the presence of the test substance.)

The species named for data set [4] is Rattus norvegicus. Description: Displacement of […] from GABAA in rat cerebral cortical at 10 uM. In a few lines: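 Rat cerebral cortex membranes (sucrose homogenate, differential centrifugation, washed in 50 mM sodium phosphate/200 mM NaCl pH 7.4). Duplicate wells, 500 μL final volume: 50 μg protein, test compound 10 μM, 5.0 μM GABA, 2.0 nM [35S]TBPS. Nonspecific binding defined with 200 μM picrotoxin. Incubation 1 h at rt, then GF/B vacuum filtration and scintillation counting. Net change versus basal is reported as % of 10 μM allopregnanolone.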

The next data set has as its system Artemia. The description is as §1. The data set is classed as organism-based. The settings on record: in vivo. Put shortly: as §2

In the case of `COC1=C2c3ccc(OC)c(=O)cc3[C@H]3CC4(C)N3C24C=C(O)C1=O` (stereo not given in full) [DEMECOLCINONE], the EC50 in the data set with MCF7 is 28700 nM; with SF-268 it was 28400 nM; in the data set on NCI-H460 it was 31300 nM. Moreover, the MIC (with Saccharomyces cerevisiae; in data set [2]; with Micrococcus luteus; in the data set on Aspergillus niger) was more than 500 µg/mL in each case. Further, in [1], the LC50 came out at 79.3 µg/mL (≈ 234 µM).
Regarding `COc1c(O)cc2c(c1OC)-c1ccc(OC)c(=O)cc1[C@@H](NC(C)=O)CC2` [3-DESMETHYLCOLCHICIN], the LC50 in [1] came out at 74.6 µg/mL (≈ 194 µM).
`CN[C@H]1CCc2cc(O)c(O)c(OC)c2-c2ccc(OC)c(=O)cc21`: the EC50 is 130000 nM with MCF7, 80200 nM with SF-268 and 216000 nM with NCI-H460. For the same molecule, the MIC (against Saccharomyces cerevisiae; in data set [2]; against Micrococcus luteus; against Aspergillus niger) was more than 500 µg/mL each time. For the same molecule, in data set [1], the LC50 was found to be 88.2 µg/mL (≈ 257 µM).
With `COc1ccc2c(c1O)[C@@H](NC(C)=O)CCc1cc(OC)c(OC)c(OC)c1-2`, the EC50 in the data set with MCF7 was found to be 200 nM; in the data set on SF-268 it was 370 nM; in the data set with NCI-H460, 260 nM. The minimal inhibitory concentration (MIC) (in the data set on Saccharomyces cerevisiae; in data set [2]; against Micrococcus luteus; against Aspergillus niger) was more than 500 µg/mL in each case. The molecule also displayed an LC50 in data set [1] of 48.8 µg/mL (≈ 126 µM). The Activity in the data set filed under Rattus norvegicus [3] and in the data set filed under Rattus norvegicus [4] was 50% in each case.
Regarding `COc1cc2c(c(OC)c1OC)-c1ccc(OC)c(=O)cc1[C@@H](NC(C)=O)CC2` (stereo in doubt; 1) [COLCHICINE], the EC50 in the data set on MCF7 came out at 16 nM; in the data set with SF-268, 25 nM; in the data set with NCI-H460, 30 nM. In addition, the MIC (with Saccharomyces cerevisiae; in [2]; against Micrococcus luteus; in the data set with Aspergillus niger) was more than 500 µg/mL each time. The same molecule returned an LC50 in data set [1] of 3.7 µg/mL (≈ 9.26 µM).
In the case of `CC(=O)[C@H]1CC[C@H]2[C@@H]3CC[C@H]4C[C@H](O)CC[C@]4(C)[C@H]3CC[C@]12C`, the result in the data set filed under Rattus norvegicus [3] and in the data set listed under Rattus norvegicus [4] was Active.
With `CC[C@@]1(O)C(=O)OCc2c1cc1n(c2=O)Cc2cc3ccccc3nc2-1` [CAMPTOTHECIN], the EC50 with MCF7 was determined as 72 nM; in the data set with SF-268 it was 59 nM; with NCI-H460, 6.9 nM.
`COc1cc2c(c(OC)c1OC)-c1ccc(OC)c(=O)cc1[C@@H](NC(C)=O)CC2` (stereo in doubt) [COLCHICINE] came in with an LC50 with Artemia of 2.8 µg/mL (≈ 7.01 µM).
As for `CN[C@H]1CCc2cc(OC)c(OC)c(OC)c2-c2ccc(OC)c(=O)cc21` [DEMECOLCINE], the results for the EC50 in the data set with MCF7, in the data set with SF-268 and in the data set on NCI-H460 were 600 nM, 6200 nM and 690 nM, respectively. Further, the MIC (in the data set with Saccharomyces cerevisiae; in data set [2]; with Micrococcus luteus; with Aspergillus niger) was more than 500 µg/mL each time. This molecule also yielded an LC50 in data set [1] of 61 µg/mL (≈ 164 µM).
Regarding `COC1=C[C@@H]2C3=C([C@@H]2C1=O)[C@@H](NC(C)=O)CCc1cc(OC)c(OC)c(OC)c13`, the EC50 in the data set with MCF7 was determined as 1500 nM; with SF-268, 3200 nM; with NCI-H460 it was 2100 nM. The MIC (against Saccharomyces cerevisiae; in [2]; in the data set on Micrococcus luteus; in the data set on Aspergillus niger) was more than 500 µg/mL throughout. For the same molecule, the LC50 in data set [1] was 74.6 µg/mL (≈ 187 µM).
As to `COc1c2c(cc3c1-c1ccc(OC)c(=O)cc1[C@@H](NC(C)=O)CC3)OCO2`, the EC50 worked out at 61 nM in the data set with MCF7, 97 nM with SF-268 and 59 nM with NCI-H460. The MIC (against Saccharomyces cerevisiae; in data set [2]; against Micrococcus luteus; against Aspergillus niger) was more than 500 µg/mL throughout. The molecule further displayed a median lethal concentration (LC50) in data set [1] of 7.7 µg/mL (≈ 20.1 µM). In addition, the Activity in the data set listed under Rattus norvegicus [3] and in the data set listed under Rattus norvegicus [4] was 50% each time.
For the molecule `CN[C@H]1CCc2cc(O)c(OC)c(OC)c2-c2ccc(OC)c(=O)cc21`, the EC50 with MCF7 was 790 nM; in the data set on SF-268 it was 3200 nM; with NCI-H460, 1100 nM. Moreover, the minimum inhibitory concentration (MIC) (in the data set on Saccharomyces cerevisiae; in [2]; with Micrococcus luteus; in the data set on Aspergillus niger) was more than 500 µg/mL in each case. Moreover, the LC50 in data set [1] turned out to be 71.5 µg/mL (≈ 200 µM).
